The target of one experiment is T1, MIF-CD74 binding (Homo sapiens, UniProt P14174).
T1 sequence (P14174 2-115 limits assumed): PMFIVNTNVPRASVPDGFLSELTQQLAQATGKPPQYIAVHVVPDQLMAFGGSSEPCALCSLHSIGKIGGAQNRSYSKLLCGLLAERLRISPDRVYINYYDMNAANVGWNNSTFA
Briefly: MIF-CD74 binding assay. Particulars: for IC50 or max % inhib CD74 (result in words): MIF-CD74 binding assay.

The target in another experiment is T2, human MIF (Homo sapiens, UniProt P14174).
T2 sequence (P14174 2-115 limits assumed): T1 sequence (P14174 2-115 limits assumed)
The experiment in a line: MIF tautomerase assay using 4-hydroxyphenylpyruvate. Type of experiment: biochemical. The following applies: for IC50 or max % inhib 4-HPP (result in words): tautomerase assay. A digest of the protocol:
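Recombinant human MIF; tautomerase activity measured with 4-hydroxyphenylpyruvate (4-HPP) as substrate. Test compounds were run from 1 nM to 1 mM. IC50 was reported. Where inhibition plateaued below 50%, the maximum percent inhibition was reported instead.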

Experiment [1] concerns MIF-dependent ERK1/2 phosphorylation. The experiment in a line: MIF-dependent ERK1/2 phosphorylation in human fibroblasts. Type of experiment: cell-based. Particulars: human primary fibroblasts, MIF […] trimer, compound 8 nM, 30 min.
The subject of the next experiment is MIF tautomerase. Particulars: cited from earlier work.

Broadly, the IC50 is the concentration that inhibits the measured activity by half. Higher therefore signals a need for much substance. `Oc1ccc(-c2cn(Cc3ccccc3)nn2)cc1` [3a] yielded an IC50 on MIF-CD74 binding of over 1000 µM.
Still for that read-out and setting: then `Cc1ccccc1Cn1cc(-c2ccc(O)cc2)nn1` [3b], with over 1000 µM; and `Cc1cccc(Cn2cc(-c3ccc(O)cc3)nn2)c1` [3c], with over 1000 µM.
Turning to `COc1ccccc1Cn1cc(-c2ccc(O)cc2)nn1` [3d], at MIF-CD74 binding, the “IC50 or max % inhib CD74 (result in words)” value (from here on “IC50 or max % inhib CD74”) is “Agon”. The “IC50 or max % inhib 4-HPP (result in words)” value (“IC50 or max % inhib 4-HPP” for short) against human MIF is listed as “Agon”. For the same molecule, the “effect on MIF-dependent ERK1/2 phosphorylation” value (from here on “effect”) in experiment [1] is recorded as “enhances ERK1/2 phosphorylation”.
Regarding `COc1ccc(Cn2cc(-c3ccc(O)cc3)nn2)cc1` [3f], the IC50 on MIF-CD74 binding is over 1000 µM.
On to `COc1cccc(Cn2cc(-c3ccc(O)cc3)nn2)c1OC` [3g], for which the IC50 on MIF-CD74 binding and on human MIF was about 1 µM in each case. The “effect” value in experiment [1] is “strongly inhibits”.
`COC(=O)c1cccc(Cn2cc(-c3ccc(O)cc3)nn2)c1` [3h]: the IC50 on MIF-CD74 binding and at human MIF was about 1 µM each time.
Molecule `O=C(O)c1cccc(Cn2cc(-c3ccc(O)cc3)nn2)c1` [3i] had an IC50 on MIF-CD74 binding of over 1000 µM.
As for `Oc1ccc(-n2cc(Cc3cccc(O)c3)nn2)cc1` [4d], the IC50 on MIF-CD74 binding and against human MIF was over 1000 µM throughout.
On to `COc1cccc(Cc2cn(-c3ccc(O)cc3)nn2)c1OC` [4i], for which the IC50 at MIF-CD74 binding is over 1000 µM.
With `Oc1ccc(-n2cc(-c3cccnc3)nn2)cc1` [5a], on MIF-CD74 binding, the “IC50 or max % inhib CD74” value is on record as “Agon”. For the same molecule, on human MIF, the “IC50 or max % inhib 4-HPP” value is listed as “Agon”. In addition, the “effect” value in experiment [1] is listed as “enhances ERK1/2 phosphorylation”.
For `Oc1ccc(-n2cc(-c3cccc4ccccc34)nn2)cc1` [5b], the IC50 at MIF-CD74 binding was over 1000 µM.
For the molecule `Oc1ccc(-n2cc(-c3cncc4ccccc34)nn2)cc1` [5c], at MIF-CD74 binding, the “IC50 or max % inhib CD74” value is on record as “Agon”. The “IC50 or max % inhib 4-HPP” value on human MIF is recorded as “Agon”. In addition, the “effect” value in experiment [1] is recorded as “enhances ERK1/2 phosphorylation”.
In the case of `CCOC(=O)c1cc2ccc(O)cc2oc1=O` [compound 1], the “tautomerase inhibition (reported potency)” value with MIF tautomerase is 7 µM.
On to `COC(=O)CC1CC(c2ccc(O)cc2)=NO1` (stereo not shown) [compound 2], for which the “tautomerase inhibition (reported potency)” value in the experiment on MIF tautomerase is 7 µM.

Source of the values: PMC2989669 (Bioorganic & medicinal chemistry letters, 2010).
